{
  "source": "paper PMC2223369",
  "about": "(The Journal of General Physiology, 1999)",
  "key": {"[1]": {"tested_on": "alpha subunit of type IIA sodium channels", "test": "Use-dependent block, conditioning pulse protocol", "type": "cell-based, rat", "conditions": "for use-dependent block, conditioning pulse protocol (in words): Fig. 5 and 6; for use-dependent block at 200 mV: wild-type channels, conditioning pulses to 200 mV"}, "[2]": {"tested_on": "alpha subunit of type IIA sodium channels", "test": "Fast peptide block of LqTx-modified sodium channels, whole-cell patch clamp", "type": "cell-based, rat", "conditions": "100 nM LqTx; for k b(0 mV), blocking rate / k u(0 mV), unblocking rate: 1 mM peptide, SEM; for k b(0 mV), blocking rate: calculated from τ and Fss by Eq. 2, mean ± SEM; for k u(0 mV), unblocking rate: calculated from τ and Fss by Eq. 3, mean ± SEM; for fraction of extrapolated peak sodium current unblocked at steady state / fast block of LqTx-modified sodium channels (in words): 1 mM peptide intracellular, 0 mV", "how_it_was_run": "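CHO cells stably expressing the channel alpha subunit, recorded 24 h after subculture; whole-cell patch clamp at 22–25°C. Pipette carries 1 mM test peptide, and recording starts about 20 min after break-in. LqTx-modified currents are elicited by steps from −80 mV to 0 mV. Decay is fit to a single exponential, with Fss = B/(A+B). kb and ku come from τ and Fss.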"}, "[3]": {"tested_on": "sodium channels", "conditions": "ref Eaholtz et al., cited from earlier work"}, "[4]": {"tested_on": "alpha subunit of type IIA sodium channels", "test": "Recovery from fast block, two-pulse voltage protocol", "type": "cell-based, rat", "conditions": "for time constant of recovery from fast block at −80 mV: interpulse −80 mV, mean ± SEM, n = 5", "how_it_was_run": "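CHO cells stably expressing the channel alpha subunit, under whole-cell clamp at 22–25°C with 1 mM test peptide in the pipette; channels LqTx-modified. Two 0-mV test pulses give the ratio I2/I1. The protocol is repeated 20× with the interpulse interval increased by Δt each time. Interpulse voltage is −80, −100, −120 or −140 mV. Recovery versus interval is fit to a single exponential for the time constant.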"}, "[5]": {"conditions": "1 mM peptide, channels not modified by LqTx"}},
  "data": [
    {"compound": "NC(=O)[C@@H](N)Cc1ccccc1", "note": "[F-NH2, phenylalanine-amide]", "values": [
      {"measurement": "use-dependent block, conditioning pulse protocol (in words)", "setting": "[1]; [5]", "result": "not effective in use-dependent block"}
    ]},
    {"compound": "Ac-KIFMTK-NH2", "values": [
      {"measurement": "use-dependent block, conditioning pulse protocol (in words)", "setting": "[1]; [5]", "result": "poor use-dependent blocker"},
      {"measurement": "k b(0 mV), blocking rate", "setting": "[2]", "result": "2881 ± 263", "unit": "s⁻¹"},
      {"measurement": "k u(0 mV), unblocking rate", "setting": "[2]", "result": "731 ± 8", "unit": "s⁻¹"}
    ]},
    {"compound": "DIFMK-NH2", "values": [
      {"measurement": "use-dependent block, conditioning pulse protocol (in words)", "setting": "[1]; [5]", "result": "much less effective than ac-KIFMK-NH2"}
    ]},
    {"compound": "FM-NH2", "values": [
      {"measurement": "use-dependent block, conditioning pulse protocol (in words)", "setting": "[1]; [5]", "result": "not effective in use-dependent block"}
    ]},
    {"compound": "KIFM-NH2", "values": [
      {"measurement": "use-dependent block, conditioning pulse protocol (in words)", "setting": "[1]; [5]", "result": "substantial use-dependent block"},
      {"measurement": "fraction of extrapolated peak sodium current unblocked at steady state", "setting": "[2]", "result": 42, "unit": "%"},
      {"measurement": "k b(0 mV), blocking rate", "setting": "[2]", "result": "1751 ± 163", "unit": "s⁻¹"},
      {"measurement": "k u(0 mV), unblocking rate", "setting": "[2]", "result": "1283 ± 149", "unit": "s⁻¹"}
    ]},
    {"compound": "KIFMT-NH2", "values": [
      {"measurement": "use-dependent block, conditioning pulse protocol (in words)", "setting": "[1]; [5]", "result": "much less effective than ac-KIFMK-NH2"},
      {"measurement": "fast block of LqTx-modified sodium channels (in words)", "setting": "[2]", "result": "rapidly blocked LqTx-modified sodium currents"},
      {"measurement": "k u(0 mV), unblocking rate", "setting": "[2]", "result": "386 ± 81", "unit": "s⁻¹"}
    ]},
    {"compound": "ac-DIFMT-NH2", "values": [
      {"measurement": "use-dependent block, conditioning pulse protocol (in words)", "setting": "[1]; [5]", "result": "no effect at all"},
      {"measurement": "fast block of LqTx-modified sodium channels (in words)", "setting": "[2]", "result": "did not produce significant fast block"}
    ]},
    {"compound": "ac-KAFAK-NH2", "values": [
      {"measurement": "use-dependent block, conditioning pulse protocol (in words)", "setting": "[1]; [5]", "result": "less effective"},
      {"measurement": "use-dependent block at 200 mV", "setting": "[1]; 1 mM peptide", "result": "> 60", "unit": "%"},
      {"measurement": "fast block of sodium channels (in words)", "setting": "[3]; 1994", "result": "did not produce fast block"}
    ]},
    {"compound": "ac-KIFMK-NH2", "values": [
      {"measurement": "time constant of recovery from fast block at −80 mV", "setting": "[4]; 1 mM peptide, LqTx-modified channels", "result": 0.9, "unit": "ms"},
      {"measurement": "time constant of recovery from fast block at −80 mV", "setting": "[4]; 1 mM peptide, LqTx-modified channels, SEM", "result": "0.9 ± 0.3", "unit": "ms"},
      {"measurement": "time constant of recovery from fast block at −100 mV", "setting": "[4]; 1 mM peptide, LqTx-modified channels, interpulse −100 mV, n = 6", "result": "0.6 ± 0.1", "unit": "ms"},
      {"measurement": "time constant of recovery from fast block at −120 mV", "setting": "[4]; 1 mM peptide, LqTx-modified channels, interpulse −120 mV, n = 6", "result": "0.4 ± 0.1", "unit": "ms"},
      {"measurement": "time constant of recovery from fast block at −140 mV", "setting": "[4]; 1 mM peptide, LqTx-modified channels, interpulse −140 mV, n = 4", "result": "0.3 ± 0.1", "unit": "ms"},
      {"measurement": "time at which recovery from fast block was half complete", "setting": "[4]; −80 mV", "result": 0.9, "unit": "ms"},
      {"measurement": "fractional current (I12/I1) after 10 conditioning pulses to 200 mV, LqTx-modified channels", "setting": "[1]; 1 mM peptide, 100 nM LqTx, n = 6, mean ± SEM, SEM", "result": "0.03 ± 0.02"},
      {"measurement": "use-dependent block in the absence or presence of LqTx", "setting": "[1]; 1.0 mM peptide, 200-mV conditioning pulses", "result": "> 95", "unit": "%"},
      {"measurement": "conditioning voltage of half-maximal use-dependent block", "setting": "[1]; 1 mM peptide, channels not modified by LqTx, Fig. 5 A", "result": "+125 mV"},
      {"measurement": "use-dependent block with conditioning pulses more positive than 150 mV", "setting": "[1]; 1.5 mM peptide, three cells, unmodified channels", "result": "~100", "unit": "%"},
      {"measurement": "δ of use-dependent block", "setting": "[1]; mean zδ divided by two (two positive charges)", "result": 0.5},
      {"measurement": "time for half-maximal recovery from use-dependent block", "setting": "[1]; −80 mV", "result": "more than 90 s"},
      {"measurement": "fraction of extrapolated peak sodium current unblocked at steady state", "setting": "[2]", "result": 21, "unit": "%"},
      {"measurement": "k u(0 mV), unblocking rate", "setting": "[2]", "result": "587 ± 40", "unit": "s⁻¹"},
      {"measurement": "δ value of fast block", "setting": "[3]; voltage dependence of fast block, 1998", "result": 0.3}
    ]},
    {"compound": "ac-KIQMK-NH2", "values": [
      {"measurement": "use-dependent block, conditioning pulse protocol (in words)", "setting": "[1]; [5]", "result": "did not produce significant block"},
      {"measurement": "fast block of sodium channels (in words)", "setting": "[3]; 1994", "result": "did not produce fast block"},
      {"measurement": "use-dependent block (in words)", "setting": "[3]; 1994", "result": "ineffective in use-dependent block"}
    ]},
    {"compound": "ac-RIFMR-NH2", "values": [
      {"measurement": "use-dependent block, conditioning pulse protocol (in words)", "setting": "[1]; [5]", "result": "significantly more potent than ac-KIFMK-NH2"},
      {"measurement": "fast block of LqTx-modified sodium channels (in words)", "setting": "[2]", "result": "rapidly blocked LqTx-modified sodium currents"},
      {"measurement": "k u(0 mV), unblocking rate", "setting": "[2]", "result": "222 ± 33", "unit": "s⁻¹"}
    ]},
    {"compound": "cyclic KIFMK (head to tail)", "values": [
      {"measurement": "use-dependent block, conditioning pulse protocol (in words)", "setting": "[1]; [5]", "result": "nearly as potent in use-dependent block as ac-KIFMK-NH2"},
      {"measurement": "use-dependent block at 200 mV", "setting": "[1]; 1 mM peptide", "result": "~100", "unit": "%"},
      {"measurement": "fast block of LqTx-modified sodium channels (in words)", "setting": "[2]", "result": "did not exhibit significant fast block"}
    ]}
  ]
}
